Shown are actives, neighbours in structure and some others; about 2.5% of the full set was active somewhere.
MEKK3 PB1 HTS = MEKK3-MEK5 PB1 interaction, increase or decrease. AID 1529. binding response (% of control), % at 10 µM. 290,000 compounds, 1.4% hits. bead-based flow cytometry, Alexa488-MEK5 binding to MEKK3; actives lie on both sides; 0 = blocked by unlabeled MEK5, 100 = vehicle. Q99759;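 active means binding response more than 3 SD above or below the average of its plate-row segment, actives on both sides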;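 further: Alexa488 bead fluorescence after subtracting the streptavidin-only scavenger bead signal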
Target sequence (Q99759 whole entry, looked up): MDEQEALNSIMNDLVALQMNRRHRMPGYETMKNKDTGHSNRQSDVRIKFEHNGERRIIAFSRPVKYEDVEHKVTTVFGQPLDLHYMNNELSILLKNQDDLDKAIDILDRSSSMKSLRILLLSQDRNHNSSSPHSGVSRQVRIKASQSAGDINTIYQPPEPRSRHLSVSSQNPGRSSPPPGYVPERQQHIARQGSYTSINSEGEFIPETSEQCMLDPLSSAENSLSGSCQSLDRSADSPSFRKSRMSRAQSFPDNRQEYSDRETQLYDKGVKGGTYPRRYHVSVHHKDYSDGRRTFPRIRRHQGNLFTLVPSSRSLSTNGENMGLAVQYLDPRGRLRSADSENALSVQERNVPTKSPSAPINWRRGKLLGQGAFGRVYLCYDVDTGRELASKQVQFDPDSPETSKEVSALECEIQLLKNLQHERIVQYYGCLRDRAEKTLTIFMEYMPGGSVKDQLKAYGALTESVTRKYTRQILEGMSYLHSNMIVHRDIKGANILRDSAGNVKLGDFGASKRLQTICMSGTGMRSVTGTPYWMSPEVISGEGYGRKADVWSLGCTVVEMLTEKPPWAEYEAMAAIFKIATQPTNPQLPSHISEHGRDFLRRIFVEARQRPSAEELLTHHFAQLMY
UCH37 inh = blocks the human deubiquitinase UCH37; Q9Y5K5; purified proteasome/UCH37, Ub-AMC cleavage fluorescence; inhibition, % (concentration not given with the values); 330,000 compounds, 0.33% hits;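 active means mean inhibition over replicate wells above about 20%, limit read from the data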
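Test system – human UCH37 enzyme supplied as purified proteasome complex · Incubation – 30 min preincubation with enzyme, 25 min cleavage at room temperature · Detection – AMC fluorescence from Ub-AMC cleavage, excitation 355 nm, emission 460 nm · Benchmarks – no-proteasome wells (full inhibition) and compound-free wells (no inhibition)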
Rce1 inhib = yeast Ras-converting enzyme inhibition; 290,000 compounds, 0.27% hits; Q03530; calls only; yeast membranes, quenched prenylated peptide cleavage fluorescence;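 active means fall in fluorescence gain of 50% or more versus controls, with final raw signal at or below 3038400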
MEKK2 WT-MEK5 = raises or lowers MEK5 binding to wildtype human MEKK2 PB1 domain. bead flow cytometry, Alexa488-MEK5 binding to MEKK2 WT; actives lie on both sides. Q9Y2U5. 290,000 compounds, 1.1% hits. binding response (% of control), % at 10 µM; in the data active means binding response below about 67% or above about 130%
T cell HTS = T cell immune modulation candidate; 2C CD8+ T cell-vesicle binding, flow cytometry; stronger effect = lower value; response (vesicle binding), % at 7 µM; 330,000 compounds, 0.068% hits;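 active means response, share of CD8 T cells binding vesicles, and their 90th percentile fluorescence all below set limits, cut at about 80% in these data, passing the limit was not always enough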;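 further: values below 100% mean blocked vesicle binding to the CD8+ T cells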
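Assay system: 2C TCR transgenic mouse naive CD8+ T cells, MACS-purified | Read-out: CD8+ gate FL2 mean fluorescence as % of same-row positive control | Signal: High-throughput flow cytometry with anti-B7-1 and anti-CD8 staining | Timing: Binding step 1.5 h, 37 °C, antibody labelling 20 min, ice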
MEKK2 mut-MEK5 = signal of MEK5 binding to mutant human MEKK2 PB1 domain | AID 1530 | bead flow cytometry, Alexa488-MEK5 binding to MEKK2 mutant | percent response, % at 10 µM | 290,000 compounds, 0.35% hits; in the data active means percent response above about 24%, passing the limit was not always enough
MEKK2wt confirm = raises or lowers MEK5 binding to wildtype human MEKK2, retest; shares compounds with MEKK3 PB1 HTS; bead flow cytometry, Alexa488-MEK5 binding to MEKK2 WT; actives lie on both sides; binding response (% of control), % at 10 µM; 5,900 compounds, 2.4% hits; in the data active means binding response below about 16% or above about 210%; inactive means in between
MEKK2mut-MEK5 = signal of MEK5 binding to mutant human MEKK2, retest; shares compounds with MEKK3 PB1 HTS; 5,900 compounds, 2% hits; bead flow cytometry, Alexa488-MEK5 binding to MEKK2 mutant; percent response, % at 10 µM; in the data active means percent response mostly above about 71%, no sharp cut-off; inactive means mostly below about 38%;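 further: higher means compound restores mutant binding toward wildtype level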
MEKK3-MEK5 inh = MEKK3-MEK5 PB1 inhibition, single concentration confirmation; bead flow cytometry, Alexa488-MEK5 binding to MEKK3; stronger effect = lower value; binding response (% of control), % at 10 µM; 5,900 compounds, 1.8% hits; shares compounds with MEKK3 PB1 HTS;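 active means binding response below 72% of control, or above a set upper limit, though filed actives all read lower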
Each line names hits and unclear results; the compound was inactive in the other large screens (follow-up assays come after a bar, where shown); [ ] = dose if it differs, or a comment.

C=CCn1cnc2c(nnn2-c2ccc(C)c(C)c2)c1=O	MEKK3 PB1 HTS 2.0[inhibitor], MEKK2 WT-MEK5 1.0[inhibitor] | MEKK2wt confirm inactive | MEKK2mut-MEK5 inactive | MEKK3-MEK5 inh inactive
Cc1ccc(C(=O)COC(=O)c2ccc3c(c2)C(=O)N(c2cccc4ncccc24)C3=O)cc1	none
Cc1cccc(NC(=O)c2cc3ccccc3o2)c1	none (no result: T cell HTS)
COc1ccc(C=Nn2cnnc2)cc1Oc1nc(Cl)ncc1F	none (no result: MEKK3 PB1 HTS, Rce1 inhib, MEKK2 WT-MEK5, T cell HTS, MEKK2 mut-MEK5)
COc1ccc(NS(=O)(=O)c2ccc(NC(=S)NC(=O)c3cccc(F)c3)cc2)nn1	MEKK3 PB1 HTS 75[inhibitor] (no result: UCH37 inh) | MEKK2wt confirm inactive | MEKK2mut-MEK5 inactive | MEKK3-MEK5 inh inactive
CC(=NOCON=C(C)c1ccccc1F)c1ccccc1F	none (no result: MEKK3 PB1 HTS, Rce1 inhib, MEKK2 WT-MEK5, T cell HTS, MEKK2 mut-MEK5)
CCOC(=O)C(=NCCOC)NNc1cc(Cl)ccc1Cl	MEKK3 PB1 HTS 140.0 | MEKK2wt confirm inactive | MEKK2mut-MEK5 inactive | MEKK3-MEK5 inh inactive
COc1cc(C=NNC(=O)C(=O)N2CCCC2)ccc1O	none (no result: MEKK3 PB1 HTS, Rce1 inhib, MEKK2 WT-MEK5, T cell HTS, MEKK2 mut-MEK5)
CCOC(=O)c1c(CSC(=N)N)n(-c2ccc(C)cc2)c2cc(Br)c(OC(C)=O)cc12	MEKK2 WT-MEK5 232, MEKK2 mut-MEK5 70 | MEKK2wt confirm 212 | MEKK2mut-MEK5 inactive | MEKK3-MEK5 inh inactive
CCc1ccc(NS(=O)(=O)c2cccs2)cc1	MEKK2 mut-MEK5 39 | MEKK2wt confirm inactive | MEKK2mut-MEK5 inactive | MEKK3-MEK5 inh inactive
COc1cc(CNCCc2c[nH]c3ccccc23)cc(Cl)c1OCC(N)=O	none
COc1ccccc1NC(=S)NCCc1c[nH]c2ccccc12	none
Cn1c(=O)c2[nH]c(NN=C(C#N)C(N)=O)nc2n(C)c1=O	none (no result: MEKK3 PB1 HTS, Rce1 inhib, MEKK2 WT-MEK5, T cell HTS, MEKK2 mut-MEK5)
OCCN(CCO)CC(O)COc1ccc(C23CC4CC(CC(C4)C2)C3)cc1 (stereo not given)	MEKK3 PB1 HTS 132 | MEKK2wt confirm inactive | MEKK2mut-MEK5 inactive | MEKK3-MEK5 inh inactive
O=c1[nH]c(/C=C/c2ccccc2[N+](=O)[O-])nc2ccccc12	MEKK3 PB1 HTS 132 (no result: UCH37 inh) | MEKK2wt confirm inactive | MEKK2mut-MEK5 inactive | MEKK3-MEK5 inh inactive
CNS(=O)(=O)c1ccc(NCC2COc3ccccc3O2)c([N+](=O)[O-])c1 (stereo not given)	MEKK3 PB1 HTS 133 | MEKK2wt confirm inactive | MEKK2mut-MEK5 inactive | MEKK3-MEK5 inh inactive
COC(=O)N/N=C1\CCCc2ccccc21	none (no result: UCH37 inh)
CC(C)CCNC(=O)Cc1csc(-c2ccccc2)n1	MEKK3 PB1 HTS 2.0[inhibitor], MEKK2 WT-MEK5 3.0[inhibitor] | MEKK2wt confirm inactive | MEKK2mut-MEK5 inactive | MEKK3-MEK5 inh inactive
O=C(NNC(=O)C1CC(c2cccnc2)=NO1)Nc1ccccc1F (stereo not given)	MEKK2 WT-MEK5 31.0, MEKK2 mut-MEK5 95.0 | MEKK2wt confirm inactive | MEKK2mut-MEK5 inactive | MEKK3-MEK5 inh inactive
O=C(N/N=C/c1cc2ccccc2nc1Cl)[C@H]1C[C@@H]1c1ccccc1	MEKK3 PB1 HTS 168 (no result: UCH37 inh) | MEKK2wt confirm inactive | MEKK2mut-MEK5 inactive | MEKK3-MEK5 inh inactive
O=C(Nc1nc2ccccc2[nH]1)c1cccc(Cl)c1	none
Cc1nc2ccccc2c(=O)n1N=C1C(=O)N(C)c2ccccc21	none (no result: MEKK3 PB1 HTS, Rce1 inhib, MEKK2 WT-MEK5, T cell HTS, MEKK2 mut-MEK5)
O=C(COC(=O)CSc1nnc(-c2ccc(Cl)cc2)o1)NCc1ccc2c(c1)OCO2	MEKK3 PB1 HTS 81[inhibitor] | MEKK2wt confirm inactive | MEKK2mut-MEK5 inactive | MEKK3-MEK5 inh inactive

Compound activity as filed in PubChem.
